Measured values as given in ChEMBL document CHEMBL1165899, “Synthesis and antitumor evaluation of novel cyclic arylsulfonylureas: ADME-T and pharmacophore prediction” (2010).

Columns and labels:
Assay type in all cases: functional
SK-MEL-5 = test: Growth inhibition of human SK-MEL-5 cells at 10 uM after 48 hrs by sulforhodamine B assay relative to control; conditions: SK-MEL-5, 48 h, read-out: GI
SK-MEL-28 = test: Growth inhibition of human SK-MEL-28 cells at 10 uM after 48 hrs by sulforhodamine B assay relative to control; conditions: SK-MEL-28, 48 h, read-out: GI
SK-MEL-2 = test: Growth inhibition of human SK-MEL-2 cells at 10 uM after 48 hrs by sulforhodamine B assay relative to control; conditions: SK-MEL-2, 48 h, read-out: GI
Malme-3M = test: Growth inhibition of human MALME-3M cells at 10 uM after 48 hrs by sulforhodamine B assay relative to control; conditions: read-out: GI
RXF 393 = test: Growth inhibition of human RXF393 cells at 10 uM after 48 hrs by sulforhodamine B assay relative to control; conditions: RXF 393, 48 h, read-out: GI
CAKI-1 = test: Growth inhibition of human Caki1 cells at 10 uM after 48 hrs by sulforhodamine B assay relative to control; conditions: CAKI-1, 48 h, read-out: GI
ACHN = test: Growth inhibition of human ACHN cells at 10 uM after 48 hrs by sulforhodamine B assay relative to control; conditions: read-out: GI
A498 = test: Growth inhibition of human A498 cells at 10 uM after 48 hrs by sulforhodamine B assay relative to control; conditions: A498, 48 h, read-out: GI
SR = test: Growth inhibition of human SR cells at 10 uM after 48 hrs by sulforhodamine B assay relative to control; conditions: read-out: GI
MOLT-4 = test: Growth inhibition of human MOLT4 cells at 10 uM after 48 hrs by sulforhodamine B assay relative to control; conditions: MOLT-4, 48 h, read-out: GI
PC-3 = test: Growth inhibition of human PC3 cells at 10 uM after 48 hrs by sulforhodamine B assay relative to control; conditions: PC-3, 48 h, read-out: GI
DU-145 = test: Growth inhibition of human DU145 cells at 10 uM after 48 hrs by sulforhodamine B assay relative to control; conditions: DU-145, 48 h, read-out: GI
SK-OV-3 = test: Growth inhibition of human SKOV3 cells at 10 uM after 48 hrs by sulforhodamine B assay relative to control; conditions: SK-OV-3, 48 h, read-out: GI
OVCAR-3 = test: Growth inhibition of human OVCAR-3 cells at 10 uM after 48 hrs by sulforhodamine B assay relative to control; conditions: OVCAR-3, 48 h, read-out: GI
MDA-MB-435 = test: Growth inhibition of human MDA-MB-435 cells at 10 uM after 48 hrs by sulforhodamine B assay relative to control; conditions: MDA-MB-435, 48 h, read-out: GI
SW-620 = test: Growth inhibition of human SW620 cells at 10 uM after 48 hrs by sulforhodamine B assay relative to control; conditions: SW-620, 48 h, read-out: GI
Procedure, shortened: (§1)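 NCI 60-cell-line single-dose screen at 10 µM. Cells were plated at 5000–40,000 cells/well according to doubling time, in medium with 2 mM L-glutamine, and held 24 h at 37 °C, 5% CO₂, 100% humidity before drug. Time-zero plates were TCA-fixed. Exposure was 48 h, then TCA fixation and sulforhodamine B staining for 10 min, acetic acid washes, 10 mM trizma solubilization and A515. % inhibition = 100 − % activity, where 100% is the DMSO-solvent control.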

KM12 = test: Growth inhibition of human KM12 cells at 10 uM after 48 hrs by sulforhodamine B assay relative to control; conditions: KM12, 48 h, read-out: GI
HCT-116 = test: Growth inhibition of human HCT116 cells at 10 uM after 48 hrs by sulforhodamine B assay relative to control; conditions: HCT-116, 48 h, read-out: GI
HCC 2998 = test: Growth inhibition of human HCC2998 cells at 10 uM after 48 hrs by sulforhodamine B assay relative to control; conditions: HCC 2998, 48 h, read-out: GI
NCI-H460 = test: Growth inhibition of human NCI-H460 cells at 10 uM after 48 hrs by sulforhodamine B assay relative to control; conditions: NCI-H460, 48 h, read-out: GI
NCI-H322M = test: Growth inhibition of human NCI-H322M cells at 10 uM after 48 hrs by sulforhodamine B assay relative to control; conditions: read-out: GI
A549 = test: Growth inhibition of human A549 cells at 10 uM after 48 hrs by sulforhodamine B assay relative to control; conditions: A549, 48 h, read-out: GI
SF-295 = test: Growth inhibition of human SF295 cells at 10 uM after 48 hrs by sulforhodamine B assay relative to control; conditions: SF-295, 48 h, read-out: GI
U-251 = test: Growth inhibition of human U251 cells at 10 uM after 48 hrs by sulforhodamine B assay relative to control; conditions: U-251, 48 h, read-out: GI; procedure, shortened: as §1
UACC-257 = test: Growth inhibition of human UACC257 cells at 10 uM after 48 hrs by sulforhodamine B assay relative to control; conditions: UACC-257, 48 h, read-out: GI; procedure, shortened: as §1

In the case of CN(C)c1ccc(/C=C2\NC(=O)N(S(=O)(=O)c3ccc(Cl)cc3)C2=O)cc1, the inhibition of growth at 10 µM (SK-MEL-5) is reported as -3.11%, the inhibition of growth at 10 µM (SK-MEL-28) is reported as -4.69% and the inhibition of growth at 10 µM (SK-MEL-2) is reported as 1.29%. It also gave an inhibition of growth at 10 µM (Malme-3M) of -49.7%, an inhibition of growth at 10 µM (RXF 393) of 95.7% and an inhibition of growth at 10 µM (CAKI-1) of -5.71%. The inhibition of growth at 10 µM (ACHN) was -5.38%, the inhibition of growth at 10 µM (A498) was -8.94% and the inhibition of growth at 10 µM (SR) was 34.7%. It also gave an inhibition of growth at 10 µM (MOLT-4) of 11.5%, an inhibition of growth at 10 µM (PC-3) of -6.65% and an inhibition of growth at 10 µM (DU-145) of -4.25%. For the same molecule, the inhibition of growth at 10 µM (SK-OV-3) was -8.45%, the inhibition of growth at 10 µM (OVCAR-3) was -13.9% and the inhibition of growth at 10 µM (MDA-MB-435) was -4.89%. The inhibition of growth at 10 µM (SW-620) was -1.96%, the inhibition of growth at 10 µM (KM12) was -11.6% and the inhibition of growth at 10 µM (HCT-116) was -3.55%. The inhibition of growth at 10 µM (HCC 2998) was -54%, the inhibition of growth at 10 µM (NCI-H460) was -15.8% and the inhibition of growth at 10 µM (NCI-H322M) was -16.5%. The inhibition of growth at 10 µM (A549) was -8.84%, the inhibition of growth at 10 µM (SF-295) was -8.92% and the inhibition of growth at 10 µM (U-251) was -0.69%. For the same molecule, the inhibition of growth at 10 µM (UACC-257) was -1.01%.
